This is one part of a sample in which hits are shown more often than they occur.
A1 apoptosis 2: A1 inhibitors via caspase activation, primary screen, cell-based, luminescence, HTS, two replicates; MEF A1-2A-BIM cells, caspase-Glo luminescence, 3 h; percent of clofoctol response, DMSO zero; caspase activation, % (no concentration beside the values); 24,000 tested, under 10 active; in the data active = caspase activation above about 5.9%; inconclusive = no clear call, values can overlap the other calls; inactive = below about 2.2%
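Evaluation: Caspase-3/7 activity from luminescence increase | Assay system: A1-2A-BIM mouse embryonic fibroblasts | Quantity: 2500 MEF cells/well | Medium: RPMI-1640 plus 10% FBS | Detection: Caspase-Glo 3/7 luminescence, 1 h at room temperature | Dosing: 50 nL compound per well, pinned | Timing: Cells settled overnight, compound exposure 3 h at 37 °C, 5% CO2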
INS-1E rescue: protection of INS-1E cells from cytokine death, primary screen, ATP luminescence, single point | hit rate 0.1% among 20,000 | protection from cytokine-induced ATP loss, % at 10 µM | INS-1E cytokine-induced death, 48 h; normalised: neutral wells 0, positive control 100;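 active = mean replicate protection from cytokine-induced ATP loss at least 50% and at least 75% of replicates each reaching 50%; inconclusive = meets only one of the two criteria, mean or replicate share; inactive = fails both the mean and replicate share criteria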
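Test system: INS-1E rat cells | Quantity: 8000 cells per well | Medium: Phenol-red-free RPMI with 5% fetal bovine serum | Reagent: Cytokine cocktail of IFN-γ, TNF-α and IL-1β | Doses: One compound concentration, pin transfer | Timing: 48 h co-treatment, 10 min post-lysis read | Technique: Luminescent ATP assay (CellTiter-Glo)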
T cruzi intra: inhibitors of intracellular Trypanosoma cruzi, primary screen, cell-based, plate reader, single point, set 2 | intracellular Trypanosoma cruzi in host cells | activity score (inhibition), % at 5.01 µM | hit rate 4.9% among 22,000 | AID 651903, 2012; in the data active = activity score above about 55%; inconclusive = no clear call, values can overlap the other calls;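 note: parasites and compound incubated about four days before reading; 0% = median of neutral control wells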
* = called active by the depositor.

O=C(O)c1cccc(/C=N/NC(=O)c2ccccc2O)c1 was read as A1 apoptosis 2 -12, INS-1E rescue -45 and T cruzi intra -8.
For C[C@@H]1CCCCO[C@H](CN(C)Cc2ccncc2)[C@H](C)CN([C@H](C)CO)C(=O)c2cc(NC(=O)CCC(F)(F)F)ccc2O1 the results were A1 apoptosis 2 1.
For Cc1ccc(S(=O)(=O)Nc2ccc3c(c2)C(=O)N([C@H](C)CO)C[C@@H](C)[C@H](CN(C)Cc2ccc(Cl)c(Cl)c2)OCCCC[C@@H](C)O3)cc1 the results were A1 apoptosis 2 -1.
Screening O=C(CCCCCCC(=O)N/N=C/c1cc(O)ccc1[N+](=O)[O-])NO returned A1 apoptosis 2 1.
Screening C[C@H](CO)N1C[C@H](C)[C@@H](CN(C)Cc2ccc(-c3ccccc3)cc2)Oc2ccc(NS(=O)(=O)c3ccccc3)cc2C1=O returned A1 apoptosis 2 0 and T cruzi intra 41*.
For O=C1O[C@H](c2ccccc2)[C@H](c2ccccc2)N2[C@H]1[C@@H](C(=O)Nc1nc3ccccc3s1)[C@]1(C(=O)Nc3ccc(C#CC4(O)CCCCCC4)cc31)[C@H]2c1ccc(OCCO)cc1 the results were A1 apoptosis 2 1.
`C[C@@H]1CN([C@H](C)CO)C(=O)c2cccc(NC(=O)Nc3ccc(F)cc3)c2O[C@H]1CN(C)Cc1ccc(C(=O)Nc2ccccc2N)cc1` gave A1 apoptosis 2 1, INS-1E rescue 7 and T cruzi intra 78*.
`C[C@@H]1CN([C@H](C)CO)C(=O)Cc2cc(NC(=O)Nc3ccc4c(c3)OCO4)ccc2O[C@@H]1CN(C)Cc1ccc(C(F)(F)F)cc1` gave INS-1E rescue -25 and T cruzi intra 76*.
`O=C(CCCCCC(=O)Nc1ccccc1O)N/N=C/c1ccc2c(c1)CCO2` gave A1 apoptosis 2 -1, INS-1E rescue -5 and T cruzi intra 3.
Screening COC(=O)CCCCCCC(=O)N/N=C/c1ccccc1OCCO returned A1 apoptosis 2 1, INS-1E rescue 5 and T cruzi intra -9.
For C[C@@H]1CN([C@@H](C)CO)C(=O)Cc2cc(NC(=O)Nc3cccc4ccccc34)ccc2O[C@@H]1CN(C)Cc1ccc2c(c1)OCO2 the results were A1 apoptosis 2 0, INS-1E rescue -16 and T cruzi intra 53.
`C[C@@H]1CN([C@@H](C)CO)C(=O)c2cccc(NC(=O)CCCCCC(=O)Nc3ccccc3N)c2O[C@@H]1CN(C)S(=O)(=O)c1ccc(Cl)cc1` gave A1 apoptosis 2 0, INS-1E rescue -18 and T cruzi intra 56*.
C[C@@H]1CN([C@H](C)CO)C(=O)c2cc(NC(=O)Nc3cccc4ccccc34)ccc2O[C@H]1CN(C)Cc1ccc(Oc2ccccc2)cc1 was read as A1 apoptosis 2 1 and T cruzi intra 53.
For C[C@H]1CN([C@@H](C)CO)C(=O)c2cc(NS(=O)(=O)c3ccc(F)cc3)ccc2O[C@@H]1CN(C)Cc1ccc(Cl)c(Cl)c1 the results were INS-1E rescue -2 and T cruzi intra 70*.
Screening COc1ccc(S(=O)(=O)N(C)C[C@@H]2Oc3c(NC(=O)c4nc5ccccc5s4)cccc3C(=O)N([C@H](C)CO)C[C@@H]2C)cc1 returned A1 apoptosis 2 0, INS-1E rescue -50 and T cruzi intra 70*.
Screening C[C@H]1CN([C@@H](C)CO)C(=O)CCCn2nncc2CO[C@@H]1CN(C)Cc1ccc(C(F)(F)F)cc1 returned A1 apoptosis 2 0 and T cruzi intra 52.
C[C@@H]1CN([C@H](C)CO)C(=O)CCCn2nncc2CO[C@H]1CN(C)S(=O)(=O)c1ccc(-c2ccccc2)cc1 was read as A1 apoptosis 2 1, INS-1E rescue 2 and T cruzi intra -4.
Screening C[C@H](CO)N1C[C@H](C)[C@H](CN(C)CC2CCCCC2)Oc2c(NC(=O)c3nc4ccccc4s3)cccc2C1=O returned A1 apoptosis 2 -1, INS-1E rescue -31 and T cruzi intra 66*.
COc1ccc(NC(=O)N(C)C[C@@H]2Oc3ncc(C#CC(C)(C)O)cc3C(=O)N([C@H](C)CO)C[C@@H]2C)cc1 was read as A1 apoptosis 2 -1 and T cruzi intra -5.
Screening C[C@@H]1CN([C@@H](C)CO)C(=O)c2cc(NC(=O)Nc3ccc4c(c3)OCO4)ccc2O[C@@H](C)CCCCO[C@H]1CN(C)CC1CCCCC1 returned A1 apoptosis 2 1.
For C[C@@H]1CCCCO[C@@H](CN(C)C(=O)Nc2ccc(C(F)(F)F)cc2)[C@@H](C)CN([C@H](C)CO)C(=O)c2cc(NC(=O)Nc3ccc4c(c3)OCO4)ccc2O1 the results were A1 apoptosis 2 1, INS-1E rescue 4 and T cruzi intra 67*.
For C[C@@H]1CN([C@H](C)CO)C(=O)c2cccc(NC(=O)c3cnccn3)c2O[C@@H]1CN(C)Cc1ccc(Cl)c(Cl)c1 the results were A1 apoptosis 2 0, INS-1E rescue -20 and T cruzi intra 26.
`O=C(NO)c1cccc(C(=O)N/N=C/c2ccc(Br)cc2)c1` gave INS-1E rescue -10 and T cruzi intra 4.
For C[C@@H]1CCCCO[C@H](CN(C)C(=O)Nc2ccc3c(c2)OCO3)[C@@H](C)CN([C@H](C)CO)C(=O)c2cc(NC(=O)Nc3ccc(C(F)(F)F)cc3)ccc2O1 the results were INS-1E rescue -35 and T cruzi intra 76*.
C[C@H]1CN([C@@H](C)CO)C(=O)Cc2cc(NC(=O)Nc3ccc(F)cc3)ccc2O[C@H]1CN(C)CC1CCCCC1 was read as INS-1E rescue -3 and T cruzi intra -5.
`Cc1ccc(S(=O)(=O)Nc2ccc3c(c2)C(=O)N([C@@H](C)CO)C[C@H](C)[C@H](CN(C)C(=O)Nc2ccc(C(F)(F)F)cc2)OCCCC[C@H](C)O3)cc1` gave A1 apoptosis 2 -1.
For O=C(N/N=C/C[P+](c1ccccc1)(c1ccccc1)c1ccccc1)c1ccccc1O the results were A1 apoptosis 2 0, INS-1E rescue 3 and T cruzi intra 45.
Screening C[C@H](CO)N1C[C@H](C)[C@@H](CN(C)Cc2ccc3c(c2)OCO3)Oc2c(NC(=O)Nc3ccc(C(F)(F)F)cc3)cccc2C1=O returned INS-1E rescue -36 and T cruzi intra 83*.
`C[C@H](CO)N1C[C@H](C)[C@@H](CN(C)CC2CCCCC2)Oc2c(NC(=O)Nc3ccc(C(F)(F)F)cc3)cccc2C1=O` gave A1 apoptosis 2 0, INS-1E rescue -71 and T cruzi intra 69*.
Cc1noc(C)c1S(=O)(=O)Nc1ccc2c(c1)CC(=O)N([C@@H](C)CO)C[C@H](C)[C@H](CN(C)Cc1ccccc1)O2 was read as A1 apoptosis 2 0, INS-1E rescue 5 and T cruzi intra 2.
C[C@@H]1CN([C@@H](C)CO)C(=O)c2cccc(NC(=O)c3ccncc3)c2O[C@H]1CN(C)CC1CC1 was read as A1 apoptosis 2 -2, INS-1E rescue 11 and T cruzi intra 41.
For O=C(N/N=C/c1cccc(Br)c1)c1ccccn1 the results were A1 apoptosis 2 -3, INS-1E rescue -1 and T cruzi intra -6.
